pIC50: −log10 of the molar value.
What was measured:
[1] = system: HeLa; assay: Antiproliferative activity against human HeLa cells after 2 days by spectrophotometric analysis; format: functional; details: 48 h
How it was run: (§1)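 Cells from ATCC were kept in RPMI 1640 with 5% FBS. They were exposed to graded concentrations in DMSO/RPMI for 48 h at 37 C under 5% CO2, then fixed with 50% trichloroacetic acid. Cellular protein was read at 540 nm at time zero and at 48 h, with and without compound. TGI (100% growth inhibition) was taken from the concentration-response curve.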

[2] = molecular target: T1, Tyrosine-protein kinase receptor UFO (Homo sapiens, UniProt P30530); assay: Inhibition of N-terminal His-tagged recombinant human AXL (473 to end amino acids) expressed by baculovirus in Sf9 cells using axltide substrate and ATP by ADP-Glo luminescence assay
T1 sequence (P30530 whole entry): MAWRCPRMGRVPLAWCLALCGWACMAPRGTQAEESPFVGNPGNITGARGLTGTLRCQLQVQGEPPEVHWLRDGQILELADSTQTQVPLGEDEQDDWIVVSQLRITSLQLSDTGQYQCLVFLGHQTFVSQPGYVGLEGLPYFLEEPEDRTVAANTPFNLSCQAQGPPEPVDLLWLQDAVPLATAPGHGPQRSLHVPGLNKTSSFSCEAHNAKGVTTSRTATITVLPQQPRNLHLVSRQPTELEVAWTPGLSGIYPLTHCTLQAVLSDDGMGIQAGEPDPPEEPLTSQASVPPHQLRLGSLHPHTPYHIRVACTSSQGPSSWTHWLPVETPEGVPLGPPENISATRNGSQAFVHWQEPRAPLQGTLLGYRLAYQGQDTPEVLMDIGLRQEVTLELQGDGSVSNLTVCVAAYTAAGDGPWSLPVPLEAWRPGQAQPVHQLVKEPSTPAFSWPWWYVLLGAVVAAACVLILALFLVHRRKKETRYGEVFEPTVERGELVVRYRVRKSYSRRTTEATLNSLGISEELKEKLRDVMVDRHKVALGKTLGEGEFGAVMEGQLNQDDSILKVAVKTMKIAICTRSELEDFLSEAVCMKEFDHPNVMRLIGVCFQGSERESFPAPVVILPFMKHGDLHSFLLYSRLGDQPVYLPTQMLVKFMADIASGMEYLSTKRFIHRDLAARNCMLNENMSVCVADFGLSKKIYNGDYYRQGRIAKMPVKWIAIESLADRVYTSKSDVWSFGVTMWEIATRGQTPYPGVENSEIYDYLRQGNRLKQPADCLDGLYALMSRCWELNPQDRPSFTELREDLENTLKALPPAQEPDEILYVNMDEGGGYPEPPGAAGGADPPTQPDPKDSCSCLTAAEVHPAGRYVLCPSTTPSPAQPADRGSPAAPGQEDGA

[3] = system: HepG2; assay: Antiproliferative activity against human HepG2 cells after 2 days by spectrophotometric analysis; format: functional; details: HepG2, 48 h
[4] = system: OVCAR-3; assay: Antiproliferative activity against human OVCAR3 cells after 2 days by spectrophotometric analysis; format: functional; details: OVCAR-3, 48 h; how it was run: as §1
[5] = system: A549; assay: Antiproliferative activity against human A549 cells after 2 days by spectrophotometric analysis; format: functional; details: A549, 48 h
[6] = system: U-87 MG; assay: Antiproliferative activity against human U87MG cells after 2 days by spectrophotometric analysis; format: functional, U-87MG ATCC; details: 48 h

GI50 [1] [µM]	pIC50 [2]	GI50 [3] [µM]	GI50 [4] [µM]	GI50 [5] [µM]	GI50 [6] [µM]	SMILES
7.3	< 4.70	8.6	> 50	6.2	29.8	CN(c1cccc2c1CN(c1nc(Nc3ccc(Nc4ccccc4)cc3)ncc1C(F)(F)F)C2)S(C)(=O)=O
6.5	–	16.8	> 30	> 30	> 30	Cc1cc(F)ccc1Nc1ncc(C(F)(F)F)c(N2Cc3cccc(N(C)S(C)(=O)=O)c3C2)n1
0.79	–	1.9	2.4	2.5	6.8	CN(c1cccc2c1CN(c1nc(Nc3ccc(N4CCOCC4)cc3)ncc1C(F)(F)F)C2)S(C)(=O)=O
4.3	< 4.52	9.9	21.5	6.7	5.5	CN(c1cccc2c1CN(c1nc(Nc3cc(Cl)cc(C(F)(F)F)c3)ncc1C(F)(F)F)C2)S(C)(=O)=O
14	< 4.70	> 30	> 30	> 30	29.4	COc1ccc(Nc2ncc(C(F)(F)F)c(N3Cc4cccc(N(C)S(C)(=O)=O)c4C3)n2)cc1C(F)(F)F
17.4	< 4.70	19.6	> 30	25.5	28.3	Cc1cc(Cl)ccc1Nc1ncc(C(F)(F)F)c(N2Cc3cccc(N(C)S(C)(=O)=O)c3C2)n1
17.2	< 4.70	> 30	> 30	> 30	> 30	COc1ccc(C(F)(F)F)cc1Nc1ncc(C(F)(F)F)c(N2Cc3cccc(N(C)S(C)(=O)=O)c3C2)n1
10.9	< 4.70	> 30	> 30	> 30	> 30	Cc1ccc(Nc2ncc(C(F)(F)F)c(N3Cc4cccc(N(C)S(C)(=O)=O)c4C3)n2)c(Cl)c1
> 30	< 4.70	> 30	> 30	> 30	> 30	Cc1cc(C)cc(Nc2ncc(C(F)(F)F)c(N3Cc4cccc(N(C)S(C)(=O)=O)c4C3)n2)c1
5.1	–	22.1	> 30	> 30	> 30	COc1cc(Nc2ncc(C(F)(F)F)c(N3Cc4cccc(N(C)S(C)(=O)=O)c4C3)n2)cc(C(F)(F)F)c1
1.3	–	3.8	1.6	3.3	4.7	COc1cc(N2CCN(C(C)=O)CC2)ccc1Nc1ncc(C(F)(F)F)c(N2Cc3cccc(N(C)S(C)(=O)=O)c3C2)n1
6.3	–	9.8	> 30	12.1	> 30	CN(c1cccc2c1CN(c1nc(Nc3ccc4c(c3)OCO4)ncc1C(F)(F)F)C2)S(C)(=O)=O
5.3	–	> 30	> 30	> 30	> 30	CN(c1cccc2c1CN(c1nc(Nc3cccc(C(F)(F)F)c3)ncc1C(F)(F)F)C2)S(C)(=O)=O
> 30	< 4.70	> 30	> 30	> 30	> 30	Cc1ccc(Nc2ncc(C(F)(F)F)c(N3Cc4cccc(N(C)S(C)(=O)=O)c4C3)n2)cc1C
7	–	1.8	0.63	24.8	> 30	COc1cc(Nc2ncc(C(F)(F)F)c(N3Cc4cccc(N(C)S(C)(=O)=O)c4C3)n2)cc(OC)c1
23.9	< 4.70	> 30	> 50	> 30	> 30	CN(c1cccc2c1CN(c1nc(Nc3ccccc3N3CCOCC3)ncc1C(F)(F)F)C2)S(C)(=O)=O
4.3	–	23	24.9	19	19.5	CN(c1cccc2c1CN(c1nc(Nc3cccc(Oc4ccccc4)c3)ncc1C(F)(F)F)C2)S(C)(=O)=O
9.2	< 4.70	10.3	> 30	> 30	16.8	CN(c1cccc2c1CN(c1nc(Nc3cc(C(F)(F)F)cc(C(F)(F)F)c3)ncc1C(F)(F)F)C2)S(C)(=O)=O
11.1	< 4.70	16	> 50	15.2	> 30	CN(c1cccc2c1CN(c1nc(Nc3ccc(Cl)c(C(F)(F)F)c3)ncc1C(F)(F)F)C2)S(C)(=O)=O
> 30	< 4.70	> 30	> 30	> 30	> 30	CN(c1cccc2c1CN(c1nc(Nc3ccc(C(F)(F)F)cc3)ncc1C(F)(F)F)C2)S(C)(=O)=O
10.6	–	19.1	> 30	20.7	> 30	Cc1ccc(Nc2ncc(C(F)(F)F)c(N3Cc4cccc(N(C)S(C)(=O)=O)c4C3)n2)c(C)c1
1.7	–	1.2	1.8	2.1	3.7	CN(c1ncccc1CNc1nc(Nc2ccc3c(c2)CC(=O)N3)ncc1C(F)(F)F)S(C)(=O)=O
16.5	< 4.70	25.6	> 30	7.3	6.2	COc1cc(Nc2ncc(C(F)(F)F)c(N3Cc4cccc(N(C)S(C)(=O)=O)c4C3)n2)c(OC)cc1Cl

— ChEMBL document CHEMBL4325842, “Design, synthesis, and biological evaluation of novel aminopyrimidinylisoindolines as AXL kinase inhibitors” (Bioorg Med Chem Lett, 2018)
